# Screening results deposited in PubChem by several laboratories.
# A selection: hits, their analogues and other compounds. The true share with any hit is near 2%.
# IMP-1 inh = IMP-1 metallo-beta-lactamase inhibitors, primary screen, biochemical, epi-absorbance readout, Pseudomonas aeruginosa enzyme; AID 1556, 2009; inhibition, % at 5.6 µM; purified IMP-1, nitrocefin hydrolysis, epi-absorbance fluorescence; 290,000 tested, 0.45% active;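 active means inhibition above the mean plus 3 SD of all compounds in the same screening run, cut at about 4.5% in these data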;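 further: 0% = IMP-1 with DMSO and 100% = DMSO wells lacking enzyme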
#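 System – purified recombinant IMP-1 beta-lactamase · Input – IMP-1 dispensed at 0.2 nM · Timing – 15 min preincubation plus 25 min reaction at 25 °C · Signal – Epi-absorbance fluorescence, 480 nm excitation, 530 nm emission · Measure – percent IMP-1 inhibition derived from blank-referenced optical density · Controls – Enzyme-plus-DMSO low control, enzyme-free DMSO high control · Replication – singlicate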
# PvdQ acylase = P. aeruginosa PvdQ acylase inhibitors, primary screen, biochemical, fluorescence, plate reader and imaging, single point; purified PvdQ acylase; inhibition, % at 10 µM; 340,000 tested, 0.063% active; in the data active means inhibition above about 30%, passing the limit was not always enough;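 further: 0% = vehicle neutral wells and 100% = reference inhibitor wells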
# beta cell repl = inducers of MIN6 beta-cell proliferation, primary screen, ATP luminescence, uHTS; MIN6 cells proliferation, ATPlite luminescence, 48 h; cells starved in 0.2% serum; 100% = growth in 10% serum; proliferation, % at 10 µM; 330,000 tested, 0.29% active; AID 2380, 2010;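 active means compounds whose signal lies at least 3.5 SD above the mean of all wells on their plate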;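 further: 0% = DMSO-treated cells in low-serum medium and 100% = 10% serum control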
# ATG4B inh = ATG4B protease inhibitors, primary screen, biochemical, fluorescence, uHTS. ATG4B cleavage of LC3-PLA2, NBD-HPC fluorescence, 1 h. inhibition, % at 8.33 µM. 340,000 tested, 0.51% active; in the data active means inhibition above about 40%
# Target sequence (Q9Y4P1 whole entry, looked up): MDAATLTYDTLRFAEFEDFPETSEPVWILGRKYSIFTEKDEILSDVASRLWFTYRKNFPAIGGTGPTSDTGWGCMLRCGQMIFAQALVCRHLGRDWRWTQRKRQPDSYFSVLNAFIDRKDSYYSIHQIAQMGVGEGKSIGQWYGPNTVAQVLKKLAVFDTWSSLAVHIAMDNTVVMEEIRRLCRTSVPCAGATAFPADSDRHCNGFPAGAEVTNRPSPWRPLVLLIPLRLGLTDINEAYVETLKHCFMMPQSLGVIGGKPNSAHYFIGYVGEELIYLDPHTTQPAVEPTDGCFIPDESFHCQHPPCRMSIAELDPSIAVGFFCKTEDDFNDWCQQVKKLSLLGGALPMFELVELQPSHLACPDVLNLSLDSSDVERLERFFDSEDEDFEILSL
# HKDC1 inhibitor = HKDC1 hexokinase inhibitors, primary screen, biochemical, fluorescence, uHTS; Q2TB90; recombinant HKDC1, G6PDH/diaphorase resazurin coupled fluorescence; inhibition, % at 20 µM; 340,000 tested, 0.16% active; AID 493160, 2011;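 active means inhibition above about 35% when tested at 20 µM, limit read from the data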;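 further: plate controls were DMSO wells with enzyme for no effect and DMSO wells lacking enzyme for full effect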
#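 Test system: recombinant HKDC1 (HK5) hexokinase enzyme, produced in-house / Doses: 20 µM test compound, 1% DMSO / Timing: 90 min, room temperature / Detection: G6PDH/diaphorase-coupled fluorescence, 1 mM NADP, 100 µM resazurin, 525/613 nm / Control set: DMSO wells with and without enzyme mix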
# VIM-2 inh = VIM-2 metallo-beta-lactamase inhibitors, primary screen, biochemical, epi-absorbance readout, Pseudomonas aeruginosa enzyme; purified VIM-2, nitrocefin hydrolysis, epi-absorbance fluorescence; AID 1527, 2009; inhibition, % at 5.6 µM; 290,000 tested, 0.89% active;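 active means inhibition above the mean of all tested compounds plus 3 SD, cutoff set per screening run, cut at about 7.5% in these data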;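 further: red hydrolysis product quenches plate fluorescence so inhibitors raise well fluorescence; 0% = enzyme with DMSO and 100% = DMSO without enzyme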
# An asterisk follows results filed as active; . = no result shown; ! = a repeat was not active.
SMILES,IMP-1 inh,PvdQ acylase,beta cell repl,ATG4B inh,HKDC1 inhibitor,VIM-2 inh
NC(=S)Nc1ccc(Oc2ccc(NC(N)=S)cc2)cc1,14.6*,8.7,-3.0,-6.8,-5.2,-1.5
Cc1nc(=O)c(-c2ccccc2)c(C)n1CC1CCCO1 (stereo not drawn),-2.3,-9.7,-0.2,0.1,-6.7,-0.3
COc1ccc(CNc2ccc(-c3ccc(OC)cc3)nn2)cc1,-3.2,-6.3,-2.9,-9.2,14.2,-2.8
CC(=O)Nc1cc(C(=O)N2CCc3ccccc3C2)ccc1Sc1ccc(F)cc1,-1.3,-18.6,-4.5,24.4,1.9,-1.1
Cc1cc(C)c(NC(=O)COC(=O)C2CCC2)c(Cl)c1,-4.0,-6.9,3.4,-1.9,-2.2,-5.1
CC(C)(C)C(=O)C(Oc1cccc2nonc12)n1cncn1 (stereo not drawn),34.9*,1.9,-0.4,6.0,-7.3,-2.3
COc1cccc2c1cc1c(=O)n(CC(=O)NCCCN3CCCCC3)nc(C)n12,-2.2,-12.0,2.5,6.2,2.1,9.2*
O=C(Cn1cnc(S(=O)(=O)N2CCCCC2)c1)Nc1ccc(OC(F)(F)F)cc1,-2.6,-11.8,-1.0,-1.5,-6.5,0.5
CC(C)CC(=O)NC(=S)Nc1ccccc1C(=O)Nc1ccccc1,11.6*,-5.3,-1.9,-3.3,9.2,-4.6
O=C(NCC1CC1)c1cccc2c1C(=O)c1ccc(-c3ccc(OC(F)(F)F)cc3)cc1S2(=O)=O,.,5.0,-3.9,0.5,-7.5,.
Cc1noc(C)c1CSc1nc2ccccc2c(=O)n1-c1ccccc1,-0.1,-11.5,0.2,53.7*,6.1,1.8
C=CCOc1ccc(-c2nc3c(c(=O)[nH]c(=O)n3Cc3ccccc3)n2CCCOC)cc1,-1.1,-17.1,-1.8,-3.6,-2.7,-3.8
COc1ccc2c(c1)cc(C(=O)N[C@@H](CCSC)C(=O)N1CCC[C@H]1C(=O)O)n2C,-3.1,-11.3,-5.0,-6.2,-5.2,11.9*
Cc1ccc(C(C#N)c2ccc(Cl)nn2)cc1 (stereo not drawn),-1.5,85.8*,0.3,4.5,-4.4,-0.2
COc1ccc(C(=O)CC2OC(=O)c3ccccc32)cc1OC (stereo not drawn),4.9*,-8.7,-3.8,-0.6,-0.6,0.4
Cc1ccc(CNC(=O)/C=C/c2ccc(S(=O)(=O)NCc3ccco3)cc2)cc1,-1.0,-11.5,-3.6,-11.9,-5.8,-1.6
CCCCNC(=O)OCC(CC)NC(=O)OCC(C)C (stereo not drawn),8.7*,-13.0,-2.2,-13.3,-2.1,-4.2
COc1ccc(CCNC(=O)c2ccc3nc(N4CCCCC4)sc3c2)cc1OC,-3.1,3.7,4.3,-7.7,0.9,-1.9
CCOC(=O)C1CCN(C(=O)Cc2ccc(-c3ccccc3)cc2)CC1,0.7,-15.1,-1.6,-3.4,-5.0,1.3
C=CCn1c(SCC(=O)N(C)C)nc2sc3c(c2c1=O)CCC3,-1.4,-2.3,0.8,5.8,-4.0,8.4*
CCC(CC)c1nnc(NC(=O)C2=NNC(=O)CC2)s1,-2.1,-8.3,0.7,-5.6,-3.4,-0.8
Cc1ccc(C)c(NC(=S)Nc2cccc3cnccc23)c1,0.0,-7.3,-1.9,0.7,19.5,10.9*
c1ccc(CCCNc2ncccn2)cc1,-1.7,-8.2,-0.4,-10.3,-3.6,-6.0
O=C(N/N=C/c1sc(=O)n(Cc2ccc(Br)cc2)c1Cl)c1ccco1,23.9*,6.0,-8.0,14.0,8.6,1.6
CCOC(=O)C1CCN(C(=O)C2CCN(S(=O)(=O)c3ccc4ccccc4c3)CC2)CC1,-2.4,-9.6,-3.8,0.1,1.9,-4.9
SMILES,IMP-1 inh,PvdQ acylase,beta cell repl,ATG4B inh,HKDC1 inhibitor,VIM-2 inh
CSCCC(NC(=O)C1CC1)c1nc2ccccc2[nH]1 (stereo not drawn),4.8*,-14.8,-0.4,-8.8,-13.0,0.1
Cc1nn(-c2ccccc2)c2c1c(C)c(CCC(=O)N1CCOCC1)c(=O)n2C,-1.6,-10.9,-0.5,-6.2,-4.2,10.4*
Cc1ccccc1NC1=C/C(=N\S(=O)(=O)c2cccs2)c2ccccc2C1=O,-2.2,7.8,-5.8,95.2*,62.6*,-3.6
Fc1ccccc1-c1nnc2ccc3ccccc3n12,4.8*,-10.5,-0.3,1.8,8.2,-1.6
CCCCCc1nc(N)c(C#N)c(-c2ccco2)c1CCCC,-2.7,2.8,0.0,-2.5,3.7,-3.5
COc1ccc(/C=N/NC(=O)CCOc2ccccc2C)cc1OC,-3.5,-6.4,2.2,-3.2,-5.5,-6.9
CC(C)c1ccc(NC(=O)c2ccccc2NC(=O)C2CCCCC2C(=O)O)cc1 (stereo not drawn),2.5,2.5,-1.5,-1.4,0.0,-0.2
COc1cc(Br)c(CNc2cc(C)ccc2C)cc1OC,4.7*,-9.7,-2.3,10.6,9.9,-1.5
CCC(=O)Oc1ccc(/C(CC)=C(\CC)c2ccc(OC(=O)CC)cc2)cc1,-1.2,1.0,-7.1,-7.5,-1.6,-0.4
CN(C)C(CNC(=O)CCCN1C(=O)c2cccc3cccc(c23)C1=O)c1ccccc1 (stereo not drawn),-4.4,-17.5,0.0,-12.7,0.7,9.2*
Cc1cccc(C(C#N)c2ccc(Cl)nn2)c1 (stereo not drawn),-1.4,88.8*,-2.4,2.8,3.8,0.2
N#CC1=C(S)N(c2ccccc2)C(c2ccc(-c3ccc(Cl)c(Cl)c3)o2)NC1=O (stereo not drawn),5.2*,1.0,-4.9,0.7,-1.7,-1.9
Nc1ccc(C(=O)N/N=C\c2ccc(OC(=O)c3ccccc3Cl)cc2)cc1,-4.5,-7.1,-2.7,-0.1,-7.1,-2.6
COc1ccccc1C1=NOC(CN2C(=O)c3ccccc3S2(=O)=O)C1 (stereo not drawn),-3.7,2.3,-0.3,-6.2,2.0,7.7*
O=C(c1cccc(C(F)(F)F)c1)N1CCN(CCc2ccccc2)CC1,-3.1,-11.1,-2.3,-4.7,-2.3,0.5
Nc1ccc(OCc2ccccc2)cc1[N+](=O)[O-],.,36.5*,.,-5.1,-5.1,.
Cc1ccc(N=C2NC(=O)/C(=C/C=C/c3ccco3)S2)cc1,4.1,2.4,.,31.1,8.1,-0.6
COc1ccc(S(=O)(=O)N2CCOCC2)cc1NC(=O)Cc1coc2cc(C)c(C)cc12,70.5*,-11.0,1.8,-16.1,-0.6,-1.2
C=CCNC(=S)NCC1COc2ccccc2O1 (stereo not drawn),-4.6,-4.4,0.0,-0.3,8.8,-1.0
COc1ccc(OC)c2c1C(=O)C(Cl)=C(Cl)C2=O,-1.6,4.6,-4.0,3.1,23.6,8.3*
